ChEMBL document CHEMBL4229485, “The design, synthesis, and evaluation of organic dithienopyrrole-based D-π-A dyes for use as sensitizers in photodynamic therapy” (Bioorg Med Chem Lett, 2018)
Calls of active or inactive are those of the source. The rule behind the calls is not given here.

Experiments:
[1] = Dark toxicity in human HeLa cells assessed as reduction in cell viability after 48 hrs by MTT assay; format: cell-based
HeLa [2] = experiment: Phototoxicity in human HeLa cells assessed as reduction in cell viability preincubated for 1 hr followed by LED light irradiation for 15 mins measured after 48 hrs by MTT assay; format: functional, cell-based; conditions: light or radiation study
Outline: (§1)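 HeLa cells were treated with the sensitizer and photo-irradiated. IC50 is the sensitizer concentration that reduced viability by 50%, read from semi-logarithmic dose-response plots.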

[3] = Induction of oxidative damage to human serum albumin assessed as oxidation of tryptophan residue at 10 uM after 15 to 45 mins by fluorescence assay; format: functional
Outline: (§2)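 Sensitizer (10 µM) and HSA (20 µM) in PBS were irradiated with white LED light (420–750 nm, 8.0 ± 0.5 mW/cm2). Photo-oxidation of HSA's single tryptophan was followed as the loss of its intrinsic fluorescence at around 350 nm.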

HeLa [4] = experiment: Phototoxicity in human HeLa cells assessed as reduction in cell viability preincubated for 1 hr followed by LED light irradiation for 60 mins measured after 48 hrs by MTT assay; format: functional, cell-based; conditions: light or radiation study; outline: as §1
HEK293 = experiment: Phototoxicity in HEK293 cells assessed as reduction in cell viability preincubated for 1 hr followed by LED light irradiation for 15 mins measured after 48 hrs by MTT assay; format: functional, cell-based; conditions: Homo sapiens, HEK293, light or radiation study
[5] = Dark toxicity in HEK293 cells assessed as reduction in cell viability measured after 48 hrs by MTT assay; format: cell-based; conditions: human
[6] = Dark toxicity in HEK293 cells assessed as inhibition of cell viability at 10 uM measured after 48 hrs by MTT assay relative to control; format: cell-based; conditions: human, read-out: INH
[7] = Induction of oxidative damage to human serum albumin assessed as oxidation of tryptophan residue at 10 uM after 15 to 45 mins in presence of ROS quencher L-ascorbic acid by fluorescence assay; format: functional; outline: as §2
[8] = Drug uptake in cytoplasm of human HeLa cells at 10 uM after 1 hr by Hoechst 33342 staining based confocal microscopic method; format: ADME, subcellular
[9] = Drug uptake in nucleus of human HeLa cells at 10 uM after 1 hr by Hoechst 33342 staining based confocal microscopic method; format: ADME, subcellular

Which IC50 [1] does the source give for `CN(C)c1ccc(-c2cc3c(s2)c2sc(-c4ccc(/C=C5\SC(=S)N(CC(=O)O)C5=O)s4)cc2n3C(C)(C)C)cc1` here?
The IC50 was over 100 µM.

And the IC50 (HeLa [2])?
Its IC50 is 12.1 µM.

What about the Activity [3] of the same compound?
Its Activity is “inactive”.

What does the source list for `CN(C)c1ccc(-c2cc3c(s2)c2sc(-c4ccc(C=O)s4)cc2n3C(C)(C)C)cc1`?
IC50 [1]: > 10 µM; IC50 (HeLa [2]): 2.5 µM; Activity [3]: inactive

For `CN(C)c1ccc(-c2cc3c(s2)c2sc(-c4ccc(/C=C(\C#N)C(N)=O)s4)cc2n3C(C)(C)C)cc1`, which IC50 [1] is on record?
Its IC50 is 54 µM.

What about the IC50 (HeLa [2]) of the same compound?
Its IC50 is 5 µM.

What about the Activity [3] of the same compound?
The Activity was “inactive”.

With `CN(C)c1ccc(-c2cc3c(s2)c2sc(-c4ccc(/C=C(\C#N)C(=O)O)s4)cc2n3C(C)(C)C)cc1` as the compound, how does the IC50 [1] read?
The IC50 was 15.5 µM.

What about the IC50 (HeLa [2]) of the same compound?
Its IC50 is 0.6 µM.

And the Activity [3]?
Its Activity is “Active”.

Which IC50 [1] does the source give for `CCCCN1C(=O)C(=C/C=C/C=C2\Oc3ccccc3N2CCCS(=O)(=O)O)C(=O)N(CCCC)C1=S` here?
The IC50 was over 100 µM.

And the IC50 (HeLa [2])?
Its IC50 is 16 µM.

Which results are given for `CC(C)(C)n1c2cc(-c3ccc(N(c4ccccc4)c4ccccc4)cc3)sc2c2sc(-c3ccc(/C=C(\C#N)C(N)=O)s3)cc21`?
IC50 [1]: > 100 µM; IC50 (HeLa [2]): > 100 µM; Activity [3]: inactive

With `C=CC1=C(C)c2cc3[nH]c(cc4nc(cc5[nH]c(cc1n2)c(C)c5C=C)C(C)=C4CCC(=O)O)c(CCC(=O)O)c3C` as the compound, how does the IC50 [1] read?
The IC50 was 12.5 µM.

What about the IC50 (HeLa [2]) of the same compound?
The IC50 was 0.75 µM.

For `CC(C)(C)n1c2cc(-c3ccc(N(c4ccccc4)c4ccccc4)cc3)sc2c2sc(-c3ccc(/C=C4\SC(=S)N(CC(=O)O)C4=O)s3)cc21`, which IC50 [1] is on record?
Its IC50 is 60.2 µM.

What about the IC50 (HeLa [2]) of the same compound?
Its IC50 is 17.1 µM.

What about the Activity [3] of the same compound?
Its Activity is “inactive”.

With `COc1ccc(-c2cc3c(s2)c2sc(-c4ccc(/C=C5\C(=O)N(CCO)C(=O)C(C#N)=C5C)s4)cc2n3C(C)(C)C)cc1` as the compound, how does the IC50 [1] read?
The IC50 was 60 µM.

And the IC50 (HeLa [2])?
The IC50 was 15.9 µM.

With `CC(C)(C)n1c2cc(-c3ccc(N(c4ccccc4)c4ccccc4)cc3)sc2c2sc(-c3ccc(C=O)s3)cc21` as the compound, how does the IC50 [1] read?
Its IC50 is 67 µM.

And the IC50 (HeLa [2])?
Its IC50 is 45 µM.

What about the Activity [3] of the same compound?
The Activity was “inactive”.

Which IC50 [1] does the source give for `CC(C)(C)n1c2cc(-c3ccc(N(c4ccccc4)c4ccccc4)cc3)sc2c2sc(-c3ccc(/C=C(\C#N)C(=O)O)s3)cc21` here?
Its IC50 is over 100 µM.

What about the IC50 (HeLa [2]) of the same compound?
Its IC50 is over 100 µM.

What about the Activity [3] of the same compound?
Its Activity is “inactive”.

Which IC50 [1] does the source give for `COc1ccc(-c2cc3c(s2)c2sc(-c4ccc(C=O)s4)cc2n3C(C)(C)C)cc1` here?
Its IC50 is 68.6 µM.

And the IC50 (HeLa [2])?
Its IC50 is 3.8 µM.

What about the Activity [3] of the same compound?
Its Activity is “inactive”.

With `COc1ccc(-c2cc3c(s2)c2sc(-c4ccc(/C=C(\C#N)C(N)=O)s4)cc2n3C(C)(C)C)cc1` as the compound, how does the IC50 [1] read?
The IC50 was 15.7 µM.

And the IC50 (HeLa [2])?
The IC50 was 0.56 µM.

And the Activity [3]?
Its Activity is “Active”.

Which IC50 [1] does the source give for `COc1ccc(-c2cc3c(s2)c2sc(-c4ccc(/C=C(\C#N)C(=O)O)s4)cc2n3C(C)(C)C)cc1` here?
Its IC50 is 43.4 µM.

And the IC50 (HeLa [2])?
Its IC50 is 0.19 µM.

What about the IC50 (HeLa [4]) of the same compound?
Its IC50 is 0.063 µM.

What about the IC50 (HEK293) of the same compound?
Its IC50 is 0.043 µM.

And the IC50 at 48 h [5]?
Its IC50 at 48 h is over 10 µM.

And the cytotoxicity at 48 h, 10 µM [6]?
Its cytotoxicity at 48 h, 10 µM is 7%.

What about the Activity [3] of the same compound?
The Activity was “Active”.

And the Activity [7]?
The Activity was “Active”.

What about the Drug uptake [8] of the same compound?
The Drug uptake was “Active”.

What about the Drug uptake [9] of the same compound?
The Drug uptake was “Active”.

For `N#C/C(=C\c1ccc(-c2ccc(-c3ccc(N(c4ccccc4)c4ccccc4)cc3)s2)s1)C(=O)O`, which IC50 [1] is on record?
Its IC50 is 21.9 µM.

And the IC50 (HeLa [2])?
The IC50 was 0.21 µM.

What about the IC50 (HEK293) of the same compound?
The IC50 was 0.16 µM.

And the IC50 at 48 h [5]?
The IC50 at 48 h was over 10 µM.

What about the cytotoxicity at 48 h, 10 µM [6] of the same compound?
Its cytotoxicity at 48 h, 10 µM is 32%.

For `COc1ccc(-c2cc3c(s2)c2sc(-c4ccc(/C=C5\SC(=S)N(CC(=O)O)C5=O)s4)cc2n3C(C)(C)C)cc1`, which IC50 [1] is on record?
The IC50 was 63.9 µM.

What about the IC50 (HeLa [2]) of the same compound?
Its IC50 is 5.7 µM.

And the Activity [3]?
Its Activity is “inactive”.
